Shown are actives, neighbours in structure and some others; about 0.98% of the full set was active somewhere.
Statin myotox sup: suppressors of simvastatin-induced myotoxicity in C2C12 myotubes; ATP luminescence, 48 h; scaled: DMSO 0, geranylgeraniol control 100; rescue of ATP level, % at 7.49 µM; actives 0.78% (n = 330,000);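 active = mean ATP rescue above about 67%, or every replicate alone reaching that limit, limit read from the data, passing the limit was not always enough; inconclusive = no clear call, values can overlap the other calls; inactive = mean under the limit and some replicate under it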;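 also: myotubes were challenged with 10 µM simvastatin during compound exposure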
S100A4 inh HTS: S100A4-myosin IIA interaction inhibition. P26447. S100A4/TAMRA-MyoIIA peptide fluorescence polarization. inhibition, % at 10.7 µM. actives 0.14% (n = 360,000);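 active = mean inhibition of at least 70% across replicates, with every replicate also reaching that level; inconclusive = mean inhibition reaches 70% but some replicates fall short; inactive = mean inhibition below 70%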
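Material: S100A4 monomer protein | Medium: HEPES pH 7.2 with CaCl2, KCl, NaCl, DTT, Triton | Reagent: Labelled myosin peptide probe, 5 nM | Doses: One dose per compound | Times: 5 min incubation before reading | Benchmarks: Neutral control DMSO, positive control TFP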
ERAP1 HTS inh: blocks human ERAP1 aminopeptidase activity; Q9NZ08; recombinant ERAP1, Leu-AMC fluorescence, 60 min; inhibition, % at 10.7 µM; actives 0.15% (n = 340,000); AID 652197;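 active = mean replicate inhibition of at least 30%, or all replicates individually reaching that 30% level; inactive = mean below 30% and not every replicate reaching it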;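 also: 0% = neutral control wells and 100% = L-leucinethiol positive control wells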
Target sequence (Q9NZ08 whole entry, looked up): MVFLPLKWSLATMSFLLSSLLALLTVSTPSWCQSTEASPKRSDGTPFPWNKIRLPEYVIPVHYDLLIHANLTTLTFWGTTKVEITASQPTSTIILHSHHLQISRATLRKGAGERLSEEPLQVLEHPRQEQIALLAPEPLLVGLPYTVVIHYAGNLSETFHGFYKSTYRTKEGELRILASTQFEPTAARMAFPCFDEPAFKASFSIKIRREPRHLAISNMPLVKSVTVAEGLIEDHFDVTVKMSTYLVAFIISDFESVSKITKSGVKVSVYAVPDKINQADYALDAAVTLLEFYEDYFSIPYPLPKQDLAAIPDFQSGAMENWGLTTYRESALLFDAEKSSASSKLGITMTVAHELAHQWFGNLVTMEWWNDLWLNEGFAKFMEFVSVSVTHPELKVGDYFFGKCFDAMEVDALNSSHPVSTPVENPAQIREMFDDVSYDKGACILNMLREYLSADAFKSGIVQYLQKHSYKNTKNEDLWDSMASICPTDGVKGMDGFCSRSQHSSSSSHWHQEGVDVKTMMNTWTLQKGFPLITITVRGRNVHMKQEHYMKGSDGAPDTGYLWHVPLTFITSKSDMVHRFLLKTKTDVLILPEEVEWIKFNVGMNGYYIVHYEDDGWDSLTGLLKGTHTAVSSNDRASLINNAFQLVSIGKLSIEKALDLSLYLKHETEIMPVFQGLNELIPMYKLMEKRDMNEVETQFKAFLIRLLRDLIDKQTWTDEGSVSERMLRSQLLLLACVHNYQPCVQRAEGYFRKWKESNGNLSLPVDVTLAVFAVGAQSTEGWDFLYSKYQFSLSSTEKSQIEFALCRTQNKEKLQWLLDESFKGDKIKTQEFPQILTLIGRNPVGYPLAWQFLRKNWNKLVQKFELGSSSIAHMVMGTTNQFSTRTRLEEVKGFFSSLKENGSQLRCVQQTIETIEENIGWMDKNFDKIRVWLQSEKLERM
PGC1a acetyl inh: PGC1a acetylation modulation, inhibitor mode; U2OS PGC1a acetylation, AlphaScreen anti-acetyl-lysine; with virally co-expressed GCN5 acetyltransferase; inhibition, % at 15.6 µM; actives 0.17% (n = 350,000);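 active = every replicate shows inhibition of at least 40%; inconclusive = mean inhibition at least 40% but some replicate below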;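 also: 0% = neutral control wells and 100% = positive control wells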
Rtt109 HAT inh: inhibitors of Candida albicans Rtt109/Vps75 histone acetyltransferase. Q5AAJ8. purified Rtt109/Vps75, ThioGlo CoA-SH fluorescence, 4 h. inhibition, % at 34.9 µM. actives 0.16% (n = 330,000);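 active = inhibition of at least 50% in every replicate; inconclusive = best replicate reaches 50% inhibition but some replicates fall short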
* hit, by the source's call; i = inactive; ? = inconclusive; nt = not tested or not shown; + = active, no number.

SMILES	Statin myotox sup	S100A4 inh HTS	ERAP1 HTS inh	PGC1a acetyl inh	Rtt109 HAT inh
C[C@H]1CN([C@@H](C)CO)C(=O)c2cc(NC(=O)Cc3cn(C)c4ccccc34)ccc2O[C@@H]1CN(C)Cc1ccc(C(F)(F)F)cc1	83.0*	20.5	-1.3	0.7	nt
Cc1c([N+](=O)[O-])cc(N2C(=O)C=CC2=O)cc1[N+](=O)[O-]	3.2	-4.7	-3.1	19.1	-6.1
COCCN=C1N[C@@H](c2ccc(Br)cc2)C(C(=O)OC)=C(C)N1Cc1ccccc1	-27.9	-1.2	90.7*	-20.0	15.3
O=C(CSCC(=O)N1CCOCC1)Nc1nc(-c2ccc3c(c2)OCO3)cs1	13.4	0.0	6.0	-3.1	0.9
CC1CCCCC1NC(=O)CCNC(=O)N1CC(=O)Nc2ccccc21 (stereo not drawn)	119.1*	0.5	-0.3	-0.5	-4.7
CC(C)c1ccc(NC(=O)C[C@H]2CC[C@H]3[C@@H](COc4ccc(NC(=O)Nc5ccc(F)c(F)c5)cc4C(=O)N3C)O2)cc1	-66.4	0.3	1.4	19.7	nt
CCn1c(CSc2nc(C)cc(C)n2)nnc1SCC(=O)Nc1nc(-c2ccccc2)cs1	117.2*	nt	nt	3.4	-3.6
COc1ccc2c3c(n(C)c2c1)[C@@H](CO)N(C(=O)Nc1ccc(F)cc1)CC31CCN(C(=O)CC2CC2)CC1	nt	nt	nt	0.4	nt
Cc1nc(N)sc1-c1nnc(SCC(=O)Nc2ccccc2C(F)(F)F)n1C	141.6*	nt	nt	2.5	-13.3
COc1ccc(-c2csc3ncn(-c4ccc(C)cc4)c(=O)c23)cc1OC	-4.9	1.0	-4.2	-3.6	-0.8
Cc1ccc(C(=O)COC(=O)c2cnccn2)cc1	-5.1	nt	nt	10.1	3.7
O=C(c1cccc(-c2nnc(-c3ccccc3)o2)c1)N1CCCCC1	120.8*	nt	nt	-10.7	-3.5
CO[C@@H](CN(C)Cc1cc(F)ccc1F)[C@@H](C)CN(C(=O)Nc1ccc(F)cc1)[C@@H](C)CO	1.5	1.2	1.5	-0.2	nt
COc1cc(/C(C#N)=C/c2ccccc2)c([N+](=O)[O-])cc1OC	84.0*	nt	nt	9.7	2.3
C[C@@H]1CN([C@H](C)CO)C(=O)c2cccc(NC(=O)Nc3ccc(F)cc3)c2O[C@H]1CN(C)Cc1ccccc1	72.0*	-2.6	-4.3	-9.9	nt
CCN(CC)CCNC(=O)c1ccc2c(c1NCCO)C(=O)c1ccccc1C2=O	nt	-24.1	1.4	91.6*	nt
CNc1cc(-n2nc(C)cc2-c2ccccc2)ncn1	8.9	nt	nt	0.5	9.6
O=C([C@@H]1[C@@H](CO)[C@@H]2Cn3c(cccc3=O)[C@@H]2N1Cc1ccccc1Cl)N1CCCCC1	-5.9	0.2	-3.9	nt	nt
CS(=O)(=O)N(CC(=O)N1CCOCC1)c1cccc(Cl)c1	-9.4	-1.7	34.3*	3.3	nt
O=C(C[C@H]1C=C[C@@H](NC(=O)c2ccccn2)[C@@H](CO)O1)NCc1cc(F)cc(F)c1	-8.2	4.6	nt	-2.5	nt
Cn1ccnc1SCC(=O)NC1CCCC1	0.6	-1.3	31.1*	-5.9	-21.8
O=C(C[C@H]1CC[C@@H]2[C@H](COC[C@@H](O)CN2CC2CCCCC2)O1)NCc1ccc(Cl)cc1	-6.7	-3.1	0.5	-4.7	nt
CCCSc1nnc(CN2CCOCC2)n1C	111.3*	nt	nt	1.6	4.7
C[C@H]1CN([C@@H](C)CO)S(=O)(=O)c2ccc(C#CC3CCCCC3)cc2O[C@@H]1CN(C)Cc1cccnc1	-68.0	-6.7	-0.8	63.9*	nt
C/C(=N\NC(=O)CNc1ccccc1Cl)C(C)(C)C	72.2*	nt	nt	7.7	-7.9
SMILES	Statin myotox sup	S100A4 inh HTS	ERAP1 HTS inh	PGC1a acetyl inh	Rtt109 HAT inh
N=c1c(C(=O)NC2CCCCC2)cc2c(=O)n3ccccc3nc2n1CC1CCCO1 (stereo not drawn)	nt	-3.2	102.7*	0.3	i
CCCNC(=O)N1[C@H](CO)[C@H](c2ccccc2)[C@H]1CNC(=O)C1CCC1	nt	2.2	1.4	nt	nt
FC(F)(F)c1nc2ccccc2n1CCNc1nc(CN2CCCCC2)cs1	62.6	-6.1	-3.1	0.1	-4.6
CCCC(=O)Nc1ccc2c(c1)nc(CN1CCN(C(C)=O)CC1)n2C	119.2*	nt	nt	4.1	-2.6
Cc1ccccc1Oc1cc(-n2ncc(Cl)c(Cl)c2=O)ncn1	nt	0.7	2.0	69.3*	-2.5
Cc1ccc(N(C(=O)Cn2nnc3ccccc32)C(C(=O)NCc2ccco2)c2ccc(C)o2)cc1 (stereo not drawn)	130.4*	nt	nt	0.2	6.8
CC(=O)c1cccc(NC(=O)CCCNC(=O)c2ccc(Cl)cc2)c1	5.7	-11.2	-4.0	-10.6	-8.5
C[C@@H]1CN([C@@H](C)CO)C(=O)c2cc(NC(=O)Cn3cnnn3)ccc2O[C@@H]1CN(C)S(=O)(=O)c1ccccc1	-12.4	-7.7	0.2	-2.2	nt
C[N+](C)(CCOc1ccccc1)Cc1ccccc1	-1.7	-7.0	-0.5	-13.5	-4.3
C[C@H](CO)N1C[C@H](C)[C@H](CN(C)CC2CCCCC2)Oc2c(NC(=O)Nc3ccc4c(c3)OCO4)cccc2C1=O	-4.4	3.8	-15.1	-7.2	nt
CC(=O)NC(CC(=O)NCCOc1ccccc1F)c1ccccc1 (stereo not drawn)	47.7	0.4	35.7*	nt	7.7
CCc1nc(Nc2ccc(OC)cc2OC)c2oc3ccccc3c2n1	-3.5	0.3	32.1*	nt	-32.2
C[C@H](CO)N1C[C@H](C)[C@@H](CN(C)S(=O)(=O)c2ccc(F)cc2)Oc2ccc(NC(=O)Cc3cn(C)c4ccccc34)cc2CC1=O	102.2*	-78.6	5.0	7.5	nt
O=C(/C=C/c1cccs1)c1ccc(NC(=O)c2cccc(Br)c2)cc1	-22.4	nt	nt	47.6*	2.6
C[C@H](CO)N1C[C@H](C)[C@@H](CN(C)C)Oc2ccc(NC(=O)C3CC3)cc2C1=O	-8.9	-2.1	-2.1	-1.5	nt
CCCc1cn(CC[C@@H]2CC[C@H](NC(=O)Nc3ccccc3F)[C@H](CO)O2)nn1	-10.6	9.5	0.0	3.3	nt
Cc1ccccc1-c1ccc([C@H]2[C@@H](CO)N3CCCCN(S(C)(=O)=O)C[C@H]23)cc1	19.1	3.3	-1.3	-6.4	nt
Cc1nc2cc(C(=O)NCCN3CCOCC3)ccc2n1-c1ccc(F)cc1F	98.2*	nt	nt	4.6	-22.0
Cc1ccc(S(=O)(=O)N/N=C/c2c[nH]c3ccccc23)cc1	19.3	-3.9	-2.1	104.5*	1.9
